Data published in ChEMBL document CHEMBL1156225, “Ircinialactams: subunit-selective glycine receptor modulators from Australian sponges of the family Irciniidae” (Bioorg Med Chem, 2010).
Activity calls are given as the source filed them. The calls are words filed in the database; no cut-off is given here.

Legend:
Assay type in all cases: functional, cell-based
[1] = molecular target: T1, Glycine receptor subunit alpha-1 (Homo sapiens, UniProt P23415); assay: (§1) Antagonist activity at human recombinant alpha 1 GlyR expressed in HEK293 cells assessed as inhibition of glycine current influx by whole cell patch clamp assay
T1 sequence (P23415 whole entry): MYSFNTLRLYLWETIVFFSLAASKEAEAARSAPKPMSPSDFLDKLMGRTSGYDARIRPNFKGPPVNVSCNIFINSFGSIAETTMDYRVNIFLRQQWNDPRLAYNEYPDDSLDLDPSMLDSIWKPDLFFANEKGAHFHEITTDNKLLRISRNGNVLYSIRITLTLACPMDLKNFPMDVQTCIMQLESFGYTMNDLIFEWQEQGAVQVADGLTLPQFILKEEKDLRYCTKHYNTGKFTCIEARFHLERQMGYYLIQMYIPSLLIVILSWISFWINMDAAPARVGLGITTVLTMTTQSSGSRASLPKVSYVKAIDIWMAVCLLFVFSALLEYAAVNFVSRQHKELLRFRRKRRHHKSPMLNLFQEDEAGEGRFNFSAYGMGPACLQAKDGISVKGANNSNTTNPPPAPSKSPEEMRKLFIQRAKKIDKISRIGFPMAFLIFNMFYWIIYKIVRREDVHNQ

[2] = molecular target: T2, Glycine receptor subunit alpha-1 (Homo sapiens) (UniProt P23415); assay: Agonist activity at human recombinant alpha 1 GlyR expressed in HEK293 cells assessed as potentiation of glycine current at 100 uM by whole cell patch clamp assay relative to EC20 glycine maximum response
T2 sequence (whole entry): T1 sequence (P23415 whole entry)

[3] = molecular target: T3, Glycine receptor subunit alpha-3 (Homo sapiens, UniProt O75311); assay: Antagonist activity at human recombinant alpha 3 GlyR expressed in HEK293 cells assessed as inhibition of glycine current influx by whole cell patch clamp assay
T3 sequence (O75311 whole entry): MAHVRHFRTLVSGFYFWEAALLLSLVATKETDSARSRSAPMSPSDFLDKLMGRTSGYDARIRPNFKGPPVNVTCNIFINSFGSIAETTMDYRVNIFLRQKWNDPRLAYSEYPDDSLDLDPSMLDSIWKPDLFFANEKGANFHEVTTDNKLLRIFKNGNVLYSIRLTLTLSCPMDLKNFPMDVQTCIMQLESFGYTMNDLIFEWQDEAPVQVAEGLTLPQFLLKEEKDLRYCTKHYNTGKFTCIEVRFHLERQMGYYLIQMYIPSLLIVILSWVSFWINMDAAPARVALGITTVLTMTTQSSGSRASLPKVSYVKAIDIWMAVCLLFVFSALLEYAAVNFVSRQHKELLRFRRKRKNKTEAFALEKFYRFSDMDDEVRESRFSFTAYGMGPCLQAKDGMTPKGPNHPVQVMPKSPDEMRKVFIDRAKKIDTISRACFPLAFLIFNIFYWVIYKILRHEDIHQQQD

[4] = molecular target: T3, Glycine receptor subunit alpha-3; assay: Agonist activity at human recombinant alpha 3 GlyR expressed in HEK293 cells assessed as potentiation of glycine current by whole cell patch clamp assay
[5] = molecular target: T2, Glycine receptor subunit alpha-1 (Homo sapiens); assay: Agonist activity at human recombinant alpha 1 GlyR expressed in HEK293 cells assessed as potentiation of glycine current up to 100 uM by whole cell patch clamp assay
[6] = molecular target: T1, Glycine receptor subunit alpha-1; assay: Agonist activity at human recombinant alpha 1 GlyR expressed in HEK293 cells assessed as potentiation of glycine current by whole cell patch clamp assay
[7] = molecular target: T2, Glycine receptor subunit alpha-1 (Homo sapiens); assay: as §1
[8] = molecular target: T2, Glycine receptor subunit alpha-1 (Homo sapiens); assay: Antagonist activity at human recombinant alpha 1 GlyR expressed in HEK293 cells assessed as inhibition of glycine current influx up to 30 uM by whole cell patch clamp assay
[9] = molecular target: T4, Glycine receptor subunit alpha-2 (Homo sapiens) (UniProt P23416); assay: Antagonist activity at human recombinant alpha 2 GlyR expressed in HEK293 cells assessed as inhibition of glycine current influx by whole cell patch clamp assay
T4 sequence (whole entry): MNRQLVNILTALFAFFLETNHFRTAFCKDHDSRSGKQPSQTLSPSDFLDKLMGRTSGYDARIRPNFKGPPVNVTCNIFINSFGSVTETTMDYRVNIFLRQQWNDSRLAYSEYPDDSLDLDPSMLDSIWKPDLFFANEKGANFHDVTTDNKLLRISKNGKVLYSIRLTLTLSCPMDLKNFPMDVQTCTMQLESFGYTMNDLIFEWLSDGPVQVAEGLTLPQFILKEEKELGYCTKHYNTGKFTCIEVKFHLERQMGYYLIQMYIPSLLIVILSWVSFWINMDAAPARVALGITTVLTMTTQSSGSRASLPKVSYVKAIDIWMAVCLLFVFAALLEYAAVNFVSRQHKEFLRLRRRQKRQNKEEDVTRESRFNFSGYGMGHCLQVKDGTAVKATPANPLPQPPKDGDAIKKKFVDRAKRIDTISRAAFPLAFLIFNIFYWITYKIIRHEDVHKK
In short: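 HEK293 cells transiently expressing α2 GlyR, recorded by conventional whole-cell patch clamp. Current was activated with EC20 glycine (50 µM), and compound was applied at 10 µM together with glycine. Response is expressed as % of control glycine current, averaged from six cells.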

[10] = molecular target: T2, Glycine receptor subunit alpha-1 (Homo sapiens); assay: Agonist activity at human recombinant alpha 1 GlyR expressed in HEK293 cells assessed as potentiation of glycine current at 1 to 10 uM by whole cell patch clamp assay
[11] = molecular target: T5, Glycine receptor subunit alpha-3 (Homo sapiens) (UniProt O75311); assay: Agonist activity at human recombinant alpha 3 GlyR expressed in HEK293 cells assessed as potentiation of glycine current up to 100 uM by whole cell patch clamp assay
T5 sequence (whole entry): T3 sequence (O75311 whole entry)

[12] = molecular target: T5, Glycine receptor subunit alpha-3 (Homo sapiens); assay: Agonist activity at human recombinant alpha 3 GlyR expressed in HEK293 cells assessed as potentiation of glycine current at 100 uM by whole cell patch clamp assay relative to EC20 glycine maximum response
[13] = molecular target: T4, Glycine receptor subunit alpha-2 (Homo sapiens); assay: Antagonist activity at human recombinant alpha 2 GlyR expressed in HEK293 cells assessed as inhibition of glycine current influx at 10 uM by whole cell patch clamp assay

SMILES	IC50 [1]	IC50 ([3]; hek293)	EC50 [4]	EC50 ([6]; hek293)	IC50 ([3]; read-out: IC50)	other results
CC1=C(O)/C(=C/[C@@H](C)CCC/C(C)=C/CCC(C)(O)CCCC2=CCN(CC(=O)O)C2=O)OC1=O (stereo partly specified) [8-HYDROXYIRCINIALACTAM A]	Not Active	Not Active	Not Active			Activity [2]: 217%; Activity [5]: inactive
CC1=C(O)/C(=C/[C@@H](C)CCC/C(C)=C/CC/C(C)=C/CCc2ccoc2)OC1=O	Not Active	Not Active	Not Active	Not Active		
CCCCCCC(C)(C)c1cc(O)c2c(c1)OC(C)(C)[C@@H]1CC=C(CO)C[C@@H]21						Activity [7]: Active; Activity [8]: inactive; Activity [9]: Active
CC1=C(O)/C(=C/C(C)/C=C/C=C(\C)CCCc2coc(Cc3ccoc3)c2)OC1=O (stereo unspecified) [COMETIN A]	Not Active	Not Active	Not Active	Not Active		
CC(C)(C)C1(O)CC[S+]([O-])CC1 (stereo unspecified)						Activity [10]: 135%
C/C(=C\CCC1=CCN(CC(=O)O)C1=O)CC/C=C(\C)CCC[C@H](C)CC(=O)O [IRCINIALACTAM C]	Not Active		Not Active	Not Active	30 µM	
CCOC(=O)C(O)(C[C@@H](C)CCC/C(C)=C/CC/C(C)=C/CCC1=CCN(CC(=O)O)C1=O)C(C)(O)C(=O)O (stereo partly specified) [IRCINIALACTAM D]	Not Active		Not Active	Not Active	30 µM	
CC1=C(O)/C(=C/C(C)/C=C/C=C(\C)CCCC(C)CCCc2ccoc2)OC1=O (stereo unspecified)	Not Active	Not Active	Not Active	Not Active		
CC1=C(O)/C(=C/[C@@H](C)CCC/C(C)=C/CCC(C)(O)CCCC2=CC(=O)N(CC(=O)O)C2)OC1=O (stereo partly specified) [8-HYDROXYIRCINIALACTAM B]	Not Active	Not Active				Activity [2]: 330%; EC50 ([6]; read-out: EC50): 0.5 µM; Activity [11]: inactive; Activity [12]: 183%
CC1=C(O)/C(=C/[C@@H](C)CCC/C(C)=C/CC/C(C)=C/CCC2=CCN(CC(=O)O)C2=O)OC1=O [IRCINIALACTAM A]	Not Active		Not Active		30 µM	Activity [2]: 140%; Activity [5]: inactive
Cc1c(C(=O)c2cccc3ccccc23)c2cccc3c2n1[C@H](CN1CCOCC1)CO3						Activity [7]: Active; Activity [8]: inactive; Activity [9]: Active
CC1=C(O)/C(=C/[C@@H](C)CCC/C(C)=C/CCC(C)(O)CCCc2ccoc2)OC1=O (stereo partly specified)	Not Active		Not Active		7 µM	Activity [2]: 215%; inhibition [13]: 87%; EC50 ([6]; read-out: EC50): 1.2 µM; Activity [8]: Active
CC1=C(O)/C(=C/[C@@H](C)CCC/C(C)=C\CC/C(C)=C/CCc2ccoc2)OC1=O	Not Active	Not Active	Not Active	Not Active		
C/C(=C\CCC1=CCN(CC(=O)O)C1=O)CC/C=C(\C)CCC[C@@H](C)CC(=O)O	Not Active		Not Active	Not Active	30 µM	
CCCCCCC(C)(C)c1cc(OC)c([C@H]2C=C(CO)[C@@H]3C[C@H]2C3(C)C)c(OC)c1						Activity [7]: Active; Activity [8]: inactive; Activity [9]: Active
